Data set [1] concerns Vaccinia virus. The experiment in a line: Antiviral activity against Vaccinia virus infected in human HEL cells assessed as inhibition of virus-induced cytopathic effect after 3 days by MTS assay. The format is functional, organism-based. As to conditions: Orthopoxvirus vaccinia. The gist of the method: (§1)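 Confluent cell monolayers were infected with 100 CCID50 of virus and allowed 2 h adsorption at 37 °C. Virus was then removed and serial compound dilutions were added. Cultures were incubated at 37 °C for 3 days, until CPE was complete in the untreated virus control. EC50 was the concentration giving 50% inhibition of virus-induced CPE, by visual score or by MTS formazan cell viability.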
(In general: Damage to the host cells serves as the signal in cytopathic effect assays.)

The subject of data set [2] is Influenza A virus. The experiment in a line: Antiviral activity against influenza A virus H3N2 infected in MDCK cells assessed as inhibition of virus-induced cytopathic effect after 3 days by MTS assay. The format is functional, organism-based. In short, it runs like this:
as §1

The subject of data set [3] is Escherichia coli. As to the kind of experiment: Antibacterial activity against Escherichia coli after 24 hrs by serial dilution method. The class given is functional.
The subject of data set [4] is Felid alphaherpesvirus 1. As to the kind of experiment: Antiviral activity against Feline herpesvirus 1 infected in […] cells assessed as inhibition of virus-induced cytopathic effect after 3 days by MTS assay. The format is functional, organism-based. The gist of the method: as §1
For data set [5], the system named is Candida albicans. As to the kind of experiment: Antifungal activity against Candida albicans after 48 hrs by serial dilution method. The format is functional. The gist of the method:
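Serial compound dilutions in Sabouraud dextrose broth (tube dilution), incubated 37 °C for 48 h. MIC was read as the lowest concentration with no growth.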

The test system of data set [6] is Human alphaherpesvirus 2. As to the kind of experiment: Antiviral activity against Herpes simplex virus 2 G infected in human HEL cells assessed as inhibition of virus-induced cytopathic effect after 3 days by MTS assay. As to conditions: strain G. The class given is functional, organism-based. The gist of the method: as §1
Data set [7] deals with Human alphaherpesvirus 1. The experiment in a line: Antiviral activity against acyclovir-resistant […] kinase-deficient HSV1 KOS infected in human HEL cells assessed as inhibition of virus-induced cytopathic effect after 3 days by MTS assay. The format is functional, organism-based. The gist of the method: as §1
For data set [8], the system named is Aspergillus niger. As to the kind of experiment: Antifungal activity against Aspergillus niger after 7 days by serial dilution method. The class given is functional.
Data set [9] concerns Human respirovirus 3. As to the kind of experiment: Antiviral activity against Parainfluenza 3 virus infected in african green monkey Vero cells assessed as inhibition of virus-induced cytopathic effect after 3 days by MTS assay. The format is functional, organism-based. The gist of the method:
as §1

Data set [10] concerns Sindbis virus. The experiment in a line: Antiviral activity against Simbidis virus infected in african green monkey Vero cells assessed as inhibition of virus-induced cytopathic effect after 3 days by MTS assay. The class given is functional, organism-based. The gist of the method:
as §1

Data set [11] deals with Influenza A virus. The experiment in a line: Antiviral activity against influenza A virus H1N1 infected in MDCK cells assessed as inhibition of virus-induced cytopathic effect after 3 days by MTS assay. The class given is functional, organism-based. The gist of the method: as §1
In data set [12] the test system is Punta Toro virus. The experiment in a line: Antiviral activity against Punta toro virus infected in african green monkey Vero cells assessed as inhibition of virus-induced cytopathic effect after 3 days by MTS assay. The format is functional, organism-based. In short, it runs like this: as §1
In data set [13] the test system is Respiratory syncytial virus. The experiment in a line: Antiviral activity against RSV infected in human HeLa cells assessed as inhibition of virus-induced cytopathic effect after 3 days by MTS assay. As to conditions: 72 h. The format is functional, organism-based. In short, it runs like this:
as §1

Data set [14] concerns Vesicular stomatitis virus. As to the kind of experiment: Antiviral activity against VSV infected in human HeLa cells assessed as inhibition of virus-induced cytopathic effect after 3 days by MTS assay. As to conditions: 72 h. The format is functional, organism-based. In short, it runs like this: as §1
Data set [15] in a line: (§2) Cytotoxicity against human HeLa cells after 3 days by MTS assay. The class given is cell-based. As to conditions: HeLa cells. The gist of the method: (§3)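 Uninfected HeLa cells were run in parallel with the antiviral assay and exposed to serial compound dilutions. CC50 is the 50% cytotoxic concentration from colorimetric formazan-based MTS cell viability.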
(In general: Tetrazolium assays rely on reduction of a dye to a coloured formazan, in cell work by metabolically active cells.)

Data set [16] relates to HeLa. Described as §2. The class given is cell-based. As to conditions: hela, 72 h. The gist of the method: as §3
The subject of data set [17] is Staphylococcus aureus. The experiment in a line: Antibacterial activity against Staphylococcus aureus after 24 hrs by serial dilution method. The format is functional.
Data set [18] deals with Coxsackievirus B4. As to the kind of experiment: Antiviral activity against Coxsackie virus B4 infected in african green monkey Vero cells assessed as inhibition of virus-induced cytopathic effect after 3 days by MTS assay. The class given is functional, organism-based. The gist of the method: as §1
Data set [19] relates to Vesicular stomatitis virus. As to the kind of experiment: Antiviral activity against VSV infected in human HEL cells assessed as inhibition of virus-induced cytopathic effect after 3 days by MTS assay. The class given is functional, organism-based. The gist of the method: as §1
Data set [20] has as its system Mammalian orthoreovirus 1. The experiment in a line: Antiviral activity against Reovirus 1 infected in african green monkey Vero cells assessed as inhibition of virus-induced cytopathic effect after 3 days by MTS assay. The format is functional, organism-based. The gist of the method: as §1
The test system of data set [21] is Influenza B virus. The experiment in a line: Antiviral activity against influenza B virus infected in MDCK cells assessed as inhibition of virus-induced cytopathic effect after 3 days by MTS assay. The format is functional, organism-based. The gist of the method:
as §1

The test system of data set [22] is Human alphaherpesvirus 1. As to the kind of experiment: Antiviral activity against Herpes simplex virus 1 KOS infected in human HEL cells assessed as inhibition of virus-induced cytopathic effect after 3 days by MTS assay. The class given is functional, organism-based. In short, it runs like this:
as §1

The subject of data set [23] is Coxsackievirus B4. As to the kind of experiment: Antiviral activity against Coxsackie virus B4 infected in human HeLa cells assessed as inhibition of virus-induced cytopathic effect after 3 days by MTS assay. The class given is functional, organism-based. As to conditions: Enterovirus B, 72 h. The gist of the method:
as §1

In data set [24] the test system is Feline coronavirus. As to the kind of experiment: Antiviral activity against Feline caronavirus infected in […] cells assessed as inhibition of virus-induced cytopathic effect after 3 days by MTS assay. The class given is functional, organism-based. The gist of the method: as §1
For data set [25], the system named is Bacillus subtilis. The experiment in a line: Antibacterial activity against Bacillus subtilis after 24 hrs by serial dilution method. The class given is functional.

pEC50: −log10 of the molar value. ≈ marks a conversion by molar mass, not a printed value. Calls of active or inactive are those of the source. The calls are words filed in the database; no cut-off is given here.

As a reminder, the EC50 is the concentration giving half of the maximal effect. The CC50 is the concentration that lowers cell viability or growth by half. Take `COc1cc(OC)cc(C(=O)N/N=C/c2ccccc2Cl)c1`: the inhibition entry in [1], in data set [2], in [4], in [6], in data set [7] and in data set [9] was “inactive” in each case. The inhibition result in [10], in data set [11], in [12], in [18], in [19] and in data set [20] was “inactive” each time. The inhibition result in [21], in [22] and in [24] was “inactive” in each case. In addition, the MBC in [3] is recorded as greater than 0.157 uM/ml; in data set [17], greater than 0.157 uM/ml; in data set [25], 0.039 uM/ml. The figures for the “-logMIC” value in data set [5] and in data set [8] were 2.01 and 1.56, respectively. For the same compound, the figures for the MFC in data set [5] and in data set [8] were 0.019 uM/ml and greater than 0.157 uM/ml, respectively. In addition, the results for the EC50 in [13], in data set [14] and in data set [23] were greater than 20 µg/mL, 13.2 µg/mL and greater than 20 µg/mL, respectively. Besides, in data set [15], the MCC at 72 h is 100 µg/mL. In addition, the CC50 in data set [16] is 64 µg/mL (≈ 201 µM).

What is called pEC50 is −log10 of the EC50, conventionally taken in molar units. As to `NC(=O)c1ncn([C@@H]2O[C@H](CO)[C@@H](O)[C@H]2O)n1` [RIBAVIRIN], the pEC50 was 5.18 in data set [13], 4.76 in [14] and 4.14 in data set [23]. Also, in data set [15], the CC50 at 72 h is greater than 250 µg/mL. In data set [15], this compound yielded an MCC at 72 h greater than 250 µM.

Regarding `Nc1ncnc2c1ncn2C[C@H](O)CO` [(S)-DHPA], the negative-log EC50 (pEC50) in data set [13], in data set [14] and in data set [23] was less than 3.60 each time. In addition, the CC50 at 72 h in [15] is greater than 250 µg/mL. In addition, the MCC at 72 h in [15] is greater than 250 µM.

In the case of `COc1cc(OC)cc(C(=O)N/N=C/c2ccccc2)c1`, the inhibition result in data set [1], in [2], in data set [4], in data set [6], in data set [7] and in data set [9] was “inactive” each time. Also, the inhibition entry in data set [10], in data set [11], in [12], in data set [18], in data set [19] and in data set [20] was “inactive” throughout. Moreover, the inhibition entry in data set [21], in [22] and in data set [24] was “inactive” throughout. Moreover, the MBC came out at 0.177 uM/ml in data set [3], 0.088 uM/ml in [17] and 0.044 uM/ml in data set [25]. Further, the MFC in data set [5] amounted to 0.011 uM/ml; in [8], 0.022 uM/ml. The “-logMIC” value in [8] worked out at 1.66. Besides, the EC50 in data set [13] was greater than 20 µg/mL; in data set [14], 6.5 µg/mL; in [23], greater than 20 µg/mL. This compound came in with an MCC at 72 h in [15] of 100 µg/mL. Besides, in [16], the CC50 was 61.2 µg/mL (≈ 215 µM).

As to `O=C(N/N=C/c1ccccc1Cl)c1cc([N+](=O)[O-])cc([N+](=O)[O-])c1`, the inhibition result in [1], in [2], in data set [4], in data set [6], in data set [7] and in [9] was “inactive” each time. For the same compound, the inhibition entry in [10], in data set [11], in data set [12], in data set [18], in data set [19] and in data set [20] was “inactive” throughout. Further, the inhibition result in data set [21], in [22] and in data set [24] was “inactive” each time. The MBC is on record as greater than 0.13 uM/ml in data set [3], greater than 0.13 uM/ml in data set [17] and 0.065 uM/ml in data set [25]. Moreover, the “-logMIC” value is 2.05 in [5] and 1.6 in [8]. The MFC in data set [5] and in [8] was greater than 0.13 uM/ml throughout.

Consider `Cc1cccc(C(=O)N/N=C/c2ccccc2)c1`, for which the inhibition entry in data set [1], in data set [2], in [4], in data set [6], in data set [7] and in data set [9] was “inactive” throughout. The inhibition entry in data set [10], in data set [11], in [12], in data set [18], in data set [19] and in data set [20] was “inactive” each time. Further, the inhibition result in [21], in data set [22] and in data set [24] was “inactive” each time. Moreover, the MBC in data set [3] is on record as greater than 0.21 uM/ml; in [17] it was greater than 0.21 uM/ml; in data set [25], 0.052 uM/ml. Also, the MFC in [5] and in data set [8] was greater than 0.21 uM/ml each time. Also, the “-logMIC” value in data set [8] is 1.58.

As for `CCCCCCCCCCCC(=O)N/N=C/c1ccccc1Cl`, the inhibition result in [1], in [2], in [4], in data set [6], in data set [7] and in data set [9] was “inactive” throughout. The inhibition entry in data set [10], in data set [11], in data set [12], in data set [18], in data set [19] and in data set [20] was “inactive” in each case. Also, the inhibition entry in [21], in data set [22] and in [24] was “inactive” throughout. Moreover, the figures for the “-logMIC” value in data set [3] and in data set [8] were 1.8 and 1.43, respectively. The MBC is given as 0.009 uM/ml in data set [3], greater than 0.148 uM/ml in [17] and 0.148 uM/ml in data set [25]. Besides, the MFC in [5] and in data set [8] was greater than 0.148 uM/ml in each case.

The values above are taken from ChEMBL document CHEMBL1177846, “Benzylidene/2-chlorobenzylidene hydrazides: synthesis, antimicrobial activity, QSAR studies and antiviral evaluation” (Eur J Med Chem, 2010).
